In brackets after ≈: the same amount, converted by molar mass. Several values for one entry are separate records, joined by “and”; a condition that tells them apart may be missing. Identical values can stand only once.

Common to all, as to type: functional
Assay [1] can be described thus: Ratio measured as the VR of C-3''-deoxyribofuranoside to the VR at a MIC of 54 ug/mL.
Assay [2] deals with unidentified influenza virus. Kind of assay: Antiviral activity is expressed as virus rating (VR) against the influenza Ao/PR/8/34 virus strain. Summed up:
(§1)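 Virus rating (VR) from CPE inhibition in monolayers: HSV-1 377 and HSV-2 MS in Vero cells, HSV-1 HF in H.Ep.-2 cells, influenza A0/PR/8/34 in MDCK cells. A VR of 1.0 or more means definite, significant activity. A VR of 0.5–0.9 means marginal to moderate activity. A VR below 0.5 usually means no significant activity.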

A short description of assay [3]: Ratio measured as the VR of C-3''-deoxyribofuranoside to the VR at a MIC of 14 ug/mL.
Assay [4] concerns unidentified influenza virus. Kind of assay: Antiviral activity against the influenza Ao/PR/8/34 virus strain. Summed up:
(§2)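 Cytopathic effect (CPE) inhibition in cell monolayers. Host cells: HSV-1 strain 377 (TK+) and HSV-2 strain MS (TK+) in Vero cells; HSV-1 strain HF (TK−) in H.Ep.-2 cells; influenza A0/PR/8/34 in Madin-Darby canine kidney cells. MIC50 is the concentration giving 50% inhibition of virus-induced CPE. ara-A was run as the positive control in the HSV tests.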

Assay [5] concerns Human alphaherpesvirus 1. Kind of assay: Antiviral activity is expressed as virus rating (VR) against the HSV-1 377 strain. An outline of the steps:
as §1

Assay [6] relates to Human alphaherpesvirus 1. Kind of assay: Antiviral activity is expressed as virus rating (VR) against the HSV-1 HF strain. An outline of the steps: as §1
In assay [7] the test system is Human alphaherpesvirus 1. Kind of assay: Antiviral activity against the HSV-1 HF strain from monolayers of human epidermoid carcinoma (H.Ep.-2) cells. Summed up:
as §2

Assay [8] in a line: Ratio measured as the VR of C-3''-deoxyribofuranoside to the VR at a MIC of 3 ug/mL.
Assay [9] concerns Human alphaherpesvirus 1. Kind of assay: Antiviral activity against the HSV-1 377 strain from monolayers of vero cells. Summed up:
as §2

Assay [10] in a line: Ratio measured as the VR of C-3''-deoxyribofuranoside to the VR at a MIC of 18 ug/mL.
Assay [11] in a line: Ratio measured as the VR of C-3''-deoxyribofuranoside to the VR at a MIC of 56 ug/mL.
A short description of assay [12]: Ratio measured as the VR of C-3''-deoxyribofuranoside to the VR at a MIC of 34 ug/mL.
Assay [13] can be described thus: Ratio measured as the VR of C-3''-deoxyribofuranoside to the VR at a MIC of 6 ug/mL.
A short description of assay [14]: Ratio measured as the VR of C-3''-deoxyribofuranoside to the VR at a MIC of 15 ug/mL.

As to `NC(=O)c1ncn([C@@H]2O[C@H](CO)[C@@H](O)[C@H]2O)n1` [RIBAVIRIN], the Ratio in assay [1] is 0.19; in [3], 0.45. The VR in assay [2] is 2.6 and 2.9.

With `Nc1nc(O)c2ncn(C3CC(CO)CC3O)c2n1` (configuration not stated), the MIC50 in [4] was 260 µg/mL (≈ 980 µM). Also, the VR in the assay with Human alphaherpesvirus 1 [5] was 2.6 and 3.1 and 1.9; in assay [2], 1.3; with Human alphaherpesvirus 1 [6], 0.

As for `Nc1nc(N)c2nnn(C3CC(CO)CC3O)c2n1` (configuration not stated), the MIC50 in assay [4] came out at 200 µg/mL (≈ 754 µM). Also, the VR in assay [2] is reported as 1.3.

For `Nc1nc(Cl)c2ncn([C@@H]3C[C@H](CO)C[C@H]3O)c2n1`, the MIC50 in assay [4] is above 284 µg/mL; against Human alphaherpesvirus 1 [7] it was 190 µg/mL (≈ 670 µM). Moreover, the VR in the assay with Human alphaherpesvirus 1 [5] was 0.1; in [2] it was 0.5; in the assay with Human alphaherpesvirus 1 [6], 1.5.

On to `Nc1nc2c(ncn2COCCO)c(=O)[nH]1` [ACYCLOVIR], for which the results for the VR with Human alphaherpesvirus 1 [5] and in the assay on Human alphaherpesvirus 1 [6] were 5.7 and 0, respectively. The Ratio in assay [8] is 0.33. Moreover, in the assay with Human alphaherpesvirus 1 [9] (Human alphaherpesvirus 1, read-out: MIC50), the MIC50 is 3 µg/mL (≈ 13.3 µM).

`Nc1ncnc2c1ncn2[C@@H]1O[C@H](CO)[C@@H](O)[C@@H]1O` [VIDARABINE]: the VR with Human alphaherpesvirus 1 [5] was 2 and 2.1; in the assay on Human alphaherpesvirus 1 [6] it was 2.4. In addition, the MIC50 in the assay with Human alphaherpesvirus 1 [7] is 6 µg/mL (≈ 22.5 µM); against Human alphaherpesvirus 1 [9], 15 µg/mL and 18 µg/mL and 34 µg/mL. The Ratio came out at 1.5 in [10]; 1.44 in assay [11]; 0.95 in assay [12]; 0.63 in assay [13]; 1.3 in [14].
